Tests used:
[1] = test system: SGC-7901; experiment: Cytotoxicity against human SGC7901 cells assessed as growth inhibition after 72 hrs by MTT assay; type: functional, cell-based; conditions: SGC-7901, 72 h
[2] = Antioxidant activity assessed as galvinoxyl free radical scavenging activity at 20 uM relative to control; type: functional
[3] = test system: Radical scavenging activity; experiment: Antioxidant activity assessed as DPPH free radical scavenging activity at 100 uM relative to control; type: functional
[4] = test system: A549; experiment: Cytotoxicity against human A549 cells assessed as growth inhibition after 72 hrs by MTT assay; type: functional, cell-based; conditions: A549, 72 h
[5] = test system: HepG2; experiment: Cell cycle arrest in human HepG2 cells assessed as accumulation at G2/M phase at 30 uM after 12 hrs by propidium iodide staining-based FACS flow cytometric analysis (reference value: 33.98%); type: functional
[6] = test system: HepG2; experiment: Cell cycle arrest in human HepG2 cells assessed as accumulation at S phase at 30 uM after 12 hrs by propidium iodide staining-based FACS flow cytometric analysis (reference value: 22.47%); type: functional
[7] = test system: Radical scavenging activity; experiment: Antioxidant activity assessed as DPPH free radical scavenging activity at 1 uM relative to control; type: functional
[8] = test system: HepG2; experiment: Cell cycle arrest in human HepG2 cells assessed as accumulation at G0/G1 phase at 30 uM after 12 hrs by propidium iodide staining-based FACS flow cytometric analysis (reference value: 22.94%); type: functional
[9] = Antioxidant activity assessed as galvinoxyl free radical scavenging activity at 100 uM relative to control; type: functional
[10] = Antioxidant activity assessed as galvinoxyl free radical scavenging activity at 10 uM relative to control; type: functional
[11] = Antioxidant activity assessed as galvinoxyl free radical scavenging activity; type: functional
[12] = test system: Radical scavenging activity; experiment: Antioxidant activity assessed as DPPH free radical scavenging activity at 2 uM relative to control; type: functional
[13] = test system: Radical scavenging activity; experiment: Antioxidant activity assessed as DPPH free radical scavenging activity at 20 uM relative to control; type: functional
[14] = test system: Radical scavenging activity; experiment: Antioxidant activity assessed as DPPH free radical scavenging activity at 10 uM relative to control; type: functional
[15] = test system: HCT-116; experiment: Cytotoxicity against human HCT116 cells assessed as growth inhibition after 72 hrs by MTT assay; type: functional, cell-based; conditions: HCT-116, 72 h
[16] = Antioxidant activity assessed as galvinoxyl free radical scavenging activity at 2 uM relative to control; type: functional
[17] = test system: HepG2; experiment: Cytotoxicity against human HepG2 cells assessed as growth inhibition after 72 hrs by MTT assay; type: functional, cell-based; conditions: HepG2, 72 h
[18] = Antioxidant activity assessed as galvinoxyl free radical scavenging activity at 1 uM relative to control; type: functional
[19] = test system: Radical scavenging activity; experiment: Antioxidant activity assessed as DPPH free radical scavenging activity; type: functional
[20] = Aqueous solubility of the compound by UV-vis absorption spectroscopic analysis; type: physicochemical
[21] = test system: HepG2; experiment: Ratio of curcumin IC50 to compound IC50 for human HepG2 cells; type: functional
[22] = Stability of the compound in phosphate-buffered solution assessed as drug degradation under daylight condition at […] measured within 120 mins by UV-vis absorption spectroscopic analysis in presence of FBS; type: physicochemical; conditions: buffer, 2 h
In short: (§1)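 Absorbance at 410 nm followed over time in phosphate-buffered solution (pH 7.4) under daylight, without or with 0.1% FBS; stability expressed as A/A0 relative to the 0 min reading.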

[23] = test system: HCT-116; experiment: Ratio of curcumin IC50 to compound IC50 for human HCT116 cells; type: functional
[24] = Stability of the compound in phosphate-buffered solution assessed as drug degradation under daylight condition at […] measured within 120 mins by UV-vis absorption spectroscopic analysis in absence of FBS; type: physicochemical; conditions: buffer, 2 h; in short: as §1

Structure (SMILES)	IC50 [1] [µM]	Activity [2] [%]	Activity [3] [%]	IC50 [4] [µM]	Activity [7] [%]	Activity [9] [%]	Activity [10] [%]	IC50 [11] [µM]	Activity [12] [%]	Activity [13] [%]	Activity [14] [%]	IC50 [15] [µM]	Activity [16] [%]	IC50 [17] [µM]	Activity [18] [%]	IC50 [19] [µM]	Stability [22]	Stability [24]	further results
COc1cc(/C=C/C(=O)CC(=O)/C=C/c2ccc(O)c(OC)c2)ccc1O [CURCUMIN]	29	22.2	87.2	32.2	0.3	45	13.7	> 100	2.4	42	23.1	41.5	5.8	78.7	4.6	26.5			Activity [5]: 50.2%; Activity [6]: 29.33%; Activity [8]: 20.46%
COc1cc(/C=C2\CC/C(=C\c3cc(CN(C)C)c(O)c(OC)c3)C2=O)cc(CN(C)C)c1O		48	88.6		38.6	58.6	35.3	56.3	47.9	82	50.9	24.4	12.8	46.2	8.6	1.8			
CN(C)Cc1cc(/C=C2\CC/C(=C\c3ccc(O)c(CN(C)C)c3)C2=O)ccc1O	57.3	46.8	90.4	78.1	24.8	71.8	30.6	45	54	86.8	67.4	142	13.3	43.6	3.8	2.3			
CN(C)Cc1cc(/C=C2\CCC/C(=C\c3cc(CN(C)C)c(O)c(CN(C)C)c3)C2=O)ccc1O	45.3	38.7	90.3	35.5	25.9	52.3	36.5	65.9	54.5	85.7	66.6	64.7	21.3	49.5	13.4	2			
CN(C)Cc1cc(/C=C/C(=O)/C=C/c2ccc(O)c(CN(C)C)c2)ccc1O.Cl.Cl																			solubility [20]: 368 mg/mL
COc1cc(/C=C/C(=O)CC(=O)/C=C/c2ccc(O)c(CN(C)C)c2)ccc1O	23.5	37.8	91.2	20.2	1.1	51.9	16.5	66.6	5	51.7	23.4	3.7	3.1	5.2	0	18.6	Unstable	Unstable	Ratio IC50 [21]: >10; Activity [5]: 24.97%; Activity [6]: 45.63%; Activity [8]: 29.4%; Ratio IC50 [23]: >10
COc1cc(/C=C/C(=O)CC(=O)/C=C/c2ccc(O)c(C[N+](C)(C)C)c2)ccc1O	321													126					
COc1cc(/C=C2\CCC/C(=C\c3cc(CN(C)C)c(O)c(OC)c3)C2=O)cc(CN(C)C)c1O	25.8	52.9	86.3	51.8	24.7	58.9	38.9	16.3	40.1	82.8	55	65.9	21.1	24.3	8.3	4.8	Stable	Stable	
CN(C)Cc1cc(/C=C2\CCC/C(=C\c3ccc(O)c(CN(C)C)c3)C2=O)ccc1O.Cl.Cl																			solubility [20]: 303 mg/mL
CN(C)Cc1cc(/C=C2\CCC/C(=C\c3ccc(O)c(CN(C)C)c3)C2=O)ccc1O																	Stable	Stable	

Reference: ChEMBL document CHEMBL2390868, “Design and synthesis of dimethylaminomethyl-substituted curcumin derivatives/analogues: potent antitumor and antioxidant activity, improved stability and aqueous solubility compared with curcumin” (Bioorg Med Chem Lett, 2013)
